According to ChEMBL document CHEMBL3526105, “Cytochrome P450-mediated oxidative metabolism of abused synthetic cannabinoids found in K2/Spice: identification of novel cannabinoid receptor ligands” (Drug Metab Dispos, 2012):
Calls of active or inactive are those of the source. The calls are words filed in the database; no cut-off is given here.

Legend:
Liver microsome [1] = test: Drug metabolism in human liver microsomes assessed as intrinsic clearance per mg protein treated with AM2201; format: ADME
Cytochrome P450 2C9 [2] = biological target: T1, Cytochrome P450 2C9 (Homo sapiens, UniProt P11712); test: Drug metabolism assessed as intrinsic clearance for human recombinant CYP2C9-mediated compound formation per nmol protein treated with AM2201 at 10 uM after 90 mins; format: ADME; conditions: recombinant enzyme, 1.5 h
Cytochrome P450 1A2 [3] = biological target: T2, Cytochrome P450 1A2 (Homo sapiens, UniProt P05177); test: Drug metabolism assessed as intrinsic clearance for human recombinant CYP1A2-mediated compound formation per nmol protein treated with AM2201 at 10 uM after 90 mins; format: ADME; conditions: recombinant enzyme, 1.5 h
T2 sequence (P05177 whole entry): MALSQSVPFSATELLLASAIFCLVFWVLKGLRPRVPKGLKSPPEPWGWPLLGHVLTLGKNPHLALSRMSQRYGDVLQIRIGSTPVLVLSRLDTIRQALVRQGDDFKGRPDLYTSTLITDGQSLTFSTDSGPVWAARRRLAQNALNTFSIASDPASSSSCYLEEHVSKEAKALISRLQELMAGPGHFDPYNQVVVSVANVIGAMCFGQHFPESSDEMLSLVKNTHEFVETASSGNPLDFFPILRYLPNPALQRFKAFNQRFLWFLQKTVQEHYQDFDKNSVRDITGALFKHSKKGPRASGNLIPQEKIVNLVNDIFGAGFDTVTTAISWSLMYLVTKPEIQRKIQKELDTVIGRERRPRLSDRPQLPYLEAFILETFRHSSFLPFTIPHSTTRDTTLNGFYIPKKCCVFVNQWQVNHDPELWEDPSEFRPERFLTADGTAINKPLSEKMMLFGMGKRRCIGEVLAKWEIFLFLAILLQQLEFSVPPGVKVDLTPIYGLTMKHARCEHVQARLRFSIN

[4] = biological target: Cannabinoid receptor 1 (Mus musculus) (UniProt P47746); test: Activation of CB1 receptor in B6SJL mouse brain membrane assessed as [35S]-GTPgammaS binding at 10 uM after 30 mins by liquid scintillation spectrophotometric analysis; format: functional, cell membranes
In short: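 Mouse brain membrane homogenate (25 μg; whole B6SJL brains, pooled, Dounce-homogenised, spun 40,000g three times). Incubated with […], 0.1 nM [35S]GTPγS in 20 mM HEPES, 10 mM MgCl2, 100 mM NaCl, 20 U/l adenosine deaminase, 0.05% BSA, 30 min at 30°C, triplicate. Nonspecific binding with 10 μM unlabelled GTPγS. Stopped by GF/B filtration; filters counted by scintillation.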

Cytochrome P450 2C19 [5] = biological target: T3, Cytochrome P450 2C19 (Homo sapiens, UniProt P33261); test: Drug metabolism assessed as intrinsic clearance for human recombinant CYP2C19-mediated compound formation per nmol protein treated with AM2201 at 10 uM after 90 mins; format: ADME; conditions: recombinant enzyme, 1.5 h
Cytochrome P450 2D6 [6] = biological target: T4, Cytochrome P450 2D6 (Homo sapiens, UniProt P10635); test: Drug metabolism assessed as intrinsic clearance for human recombinant CYP2D6-mediated compound formation per nmol protein treated with AM2201 at 10 uM after 90 mins; format: ADME; conditions: recombinant enzyme, 1.5 h
Liver microsome [7] = test: Drug level in human liver microsomes treated with JWH-018 at 10 uM after 20 mins by LC-MS/MS analysis; format: ADME
In short: (§1)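 Pooled human liver microsomes (75 μg) incubated with 10 μM substrate in 0.1 M KPO4 pH 7.4 with NADPH-regenerating system at 37°C. Reaction stopped with ethanol, centrifuged. Analytes quantified by positive-ESI LC-MS/MS against standards matrix-matched in reaction mixture, with confirmation by SRM-triggered enhanced product ion spectra library matching.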

Liver microsome [8] = test: Drug metabolism in human liver microsomes assessed as intrinsic clearance per mg protein treated with JWH-018; format: ADME
Cytochrome P450 2C9 [9] = biological target: T1, Cytochrome P450 2C9; test: Drug metabolism assessed as intrinsic clearance for human recombinant CYP2C9-mediated compound formation per nmol protein treated with JWH-018 at 10 uM after 90 mins; format: ADME; conditions: recombinant enzyme, 1.5 h
Cannabinoid receptor 1 = Cannabinoid receptor 1 (Mus musculus, UniProt P47746); test: Displacement of [3H]CP-55,940 from CB1 receptor in B6SJL mouse brain membrane after 90 mins by liquid scintillation spectrophotometric analysis; format: cell membranes
In short: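 B6SJL mouse brain membranes (50 μg) with 0.2 nM [3H]CP-55,940 and competitor at 0.1 nM–10 μM. Buffer 5 mM MgCl2, 50 mM Tris, 0.05% BSA; 90 min at room temperature, triplicate. Nonspecific binding set with 10 μM WIN-55,212-2. Filtered on GF/B, washed with Tris/BSA, counted by scintillation. Specific binding given as % of vehicle.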

Cytochrome P450 1A2 [10] = biological target: T2, Cytochrome P450 1A2; test: Drug metabolism assessed as intrinsic clearance for human recombinant CYP1A2-mediated compound formation per nmol protein treated with JWH-018 at 10 uM after 90 mins; format: ADME; conditions: recombinant enzyme, 1.5 h
[11] = Drug level in human urine treated with JWH-018 by LC-MS/MS analysis; format: ADME, tissue-based
In short: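 Urine from suspected users (40 μl) incubated with or without β-glucuronidase (1.6 U/μl final) in 0.1 M sodium acetate pH 5.0, 60 min at 37°C with shaking. Analysed by positive-ESI LC-MS/MS against standards matrix-matched in blank pooled human urine, with confirmation by enhanced product ion spectra.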

[12] = biological target: Cannabinoid receptor 1 (Mus musculus) (UniProt P47746); test: Activation of CB1 receptor in B6SJL mouse brain membrane assessed as [35S]-GTPgammaS binding at 10 uM after 30 mins by liquid scintillation spectrophotometric analysis in presence of O-2050; format: functional, cell membranes
Cytochrome P450 2C19 [13] = biological target: T3, Cytochrome P450 2C19; test: Drug metabolism assessed as intrinsic clearance for human recombinant CYP2C19-mediated compound formation per nmol protein treated with JWH-018 at 10 uM after 90 mins; format: ADME; conditions: recombinant enzyme, 1.5 h
Cytochrome P450 2D6 [14] = biological target: T4, Cytochrome P450 2D6; test: Drug metabolism assessed as intrinsic clearance for human recombinant CYP2D6-mediated compound formation per nmol protein treated with JWH-018 at 10 uM after 90 mins; format: ADME; conditions: recombinant enzyme, 1.5 h
Liver microsome [15] = test: Drug level in human liver microsomes treated with AM2201 at 10 uM after 20 mins by LC-MS/MS analysis; format: ADME; in short: as §1

Cannabinoid receptor 1 (Mus musculus), sequence (P47746 whole entry): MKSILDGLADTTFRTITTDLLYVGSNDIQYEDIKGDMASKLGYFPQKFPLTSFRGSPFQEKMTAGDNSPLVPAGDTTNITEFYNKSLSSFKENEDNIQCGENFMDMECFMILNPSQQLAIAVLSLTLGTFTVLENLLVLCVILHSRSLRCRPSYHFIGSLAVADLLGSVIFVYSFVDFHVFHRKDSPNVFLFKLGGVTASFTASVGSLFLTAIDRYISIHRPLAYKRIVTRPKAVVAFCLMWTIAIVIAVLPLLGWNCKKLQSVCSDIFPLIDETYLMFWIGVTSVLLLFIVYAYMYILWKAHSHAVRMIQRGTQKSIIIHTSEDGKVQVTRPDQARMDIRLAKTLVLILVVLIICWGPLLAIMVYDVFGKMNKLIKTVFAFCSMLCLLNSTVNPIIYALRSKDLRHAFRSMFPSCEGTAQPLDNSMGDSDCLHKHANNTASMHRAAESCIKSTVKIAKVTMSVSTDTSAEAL
T3 sequence (P33261 whole entry): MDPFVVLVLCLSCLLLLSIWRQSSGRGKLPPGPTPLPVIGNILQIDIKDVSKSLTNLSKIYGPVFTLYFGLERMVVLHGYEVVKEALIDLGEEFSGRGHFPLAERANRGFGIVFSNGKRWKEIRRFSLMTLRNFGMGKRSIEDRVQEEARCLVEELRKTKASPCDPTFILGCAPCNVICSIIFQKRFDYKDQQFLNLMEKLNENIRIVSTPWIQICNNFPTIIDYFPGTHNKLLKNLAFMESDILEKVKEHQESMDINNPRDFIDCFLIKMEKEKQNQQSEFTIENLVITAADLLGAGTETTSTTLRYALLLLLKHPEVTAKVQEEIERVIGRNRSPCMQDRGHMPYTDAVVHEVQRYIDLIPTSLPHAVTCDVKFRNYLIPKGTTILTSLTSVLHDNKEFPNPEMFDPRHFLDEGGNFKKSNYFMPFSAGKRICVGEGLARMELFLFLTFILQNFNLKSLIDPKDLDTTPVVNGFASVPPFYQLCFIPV
T4 sequence (P10635 whole entry): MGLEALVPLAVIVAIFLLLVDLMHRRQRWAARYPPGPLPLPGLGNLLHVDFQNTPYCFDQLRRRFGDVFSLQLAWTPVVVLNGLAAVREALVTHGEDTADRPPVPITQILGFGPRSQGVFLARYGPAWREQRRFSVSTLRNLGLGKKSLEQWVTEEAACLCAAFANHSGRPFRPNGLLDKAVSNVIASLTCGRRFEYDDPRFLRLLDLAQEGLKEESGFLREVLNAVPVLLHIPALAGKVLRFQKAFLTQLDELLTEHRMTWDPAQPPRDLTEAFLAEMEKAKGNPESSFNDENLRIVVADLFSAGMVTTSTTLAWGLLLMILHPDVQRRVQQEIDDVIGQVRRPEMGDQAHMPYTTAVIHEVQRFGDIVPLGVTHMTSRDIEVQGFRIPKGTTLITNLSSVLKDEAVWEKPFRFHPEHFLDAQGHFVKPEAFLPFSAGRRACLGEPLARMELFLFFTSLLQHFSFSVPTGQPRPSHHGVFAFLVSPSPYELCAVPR
T1 sequence (P11712 whole entry): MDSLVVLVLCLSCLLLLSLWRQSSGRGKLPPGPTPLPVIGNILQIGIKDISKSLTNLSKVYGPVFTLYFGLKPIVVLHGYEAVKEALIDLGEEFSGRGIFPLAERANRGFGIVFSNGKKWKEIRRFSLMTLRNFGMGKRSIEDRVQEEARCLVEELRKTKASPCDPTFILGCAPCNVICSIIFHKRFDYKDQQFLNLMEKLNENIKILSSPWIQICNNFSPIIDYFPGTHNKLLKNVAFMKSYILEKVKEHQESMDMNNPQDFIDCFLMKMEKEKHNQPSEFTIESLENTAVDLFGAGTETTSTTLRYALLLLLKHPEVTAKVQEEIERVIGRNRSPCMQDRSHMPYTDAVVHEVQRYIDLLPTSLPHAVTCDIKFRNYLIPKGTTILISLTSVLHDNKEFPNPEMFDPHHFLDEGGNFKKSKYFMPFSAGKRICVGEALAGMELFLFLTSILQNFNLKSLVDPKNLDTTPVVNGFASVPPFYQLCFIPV
Cannabinoid receptor 1, sequence (P47746 whole entry): as the sequence (P47746 whole entry) above

| Structure (SMILES) | CLH (Liver microsome [1]) [µL/min/g] | CL (Cytochrome P450 2C9 [2]) [µL/min] | CL (Cytochrome P450 1A2 [3]) [µL/min] | Activity [4] | CL (Cytochrome P450 2C19 [5]) [µL/min] | CL (Cytochrome P450 2D6 [6]) [µL/min] | Drug metabolism (Liver microsome [7]) | CLH (Liver microsome [8]) [µL/min/mg] | CL (Cytochrome P450 2C9 [9]) [µL/min] | Ki (Cannabinoid receptor 1) [nM] | CL (Cytochrome P450 1A2 [10]) [µL/min] | Drug metabolism [11] | Activity [12] | CL (Cytochrome P450 2C19 [13]) [µL/min] | CL (Cytochrome P450 2D6 [14]) [µL/min] | Drug metabolism (Liver microsome [15]) [ng/mL] |
| --- | --- | --- | --- | --- | --- | --- | --- | --- | --- | --- | --- | --- | --- | --- | --- | --- |
| O=C(c1cccc2ccccc12)c1cn(CCCC(O)CF)c2ccccc12 (stereo not drawn) | 0.124 | 63 | 19 | Active | 32 | 3.7 |  |  |  |  |  |  |  |  |  |  |
| CCCCCn1cc(C(=O)c2cccc3ccccc23)c2cccc(O)c21 | 0 |  |  |  |  |  | metabolite_detected | 0 |  |  |  |  |  |  |  |  |
| CC(O)CCCn1cc(C(=O)c2cccc3ccccc23)c2ccccc21 (stereo not drawn) |  |  |  | Active |  |  |  | 0.574 | 375 | 15.4 | 306 | metabolite_detected | inactive | 48.7 | 13.4 |  |
| CCCCCn1cc(C(=O)c2cccc3ccccc23)c2cc(O)ccc21 | 0 |  |  |  |  |  | metabolite_detected | 0.52 |  |  |  |  |  |  |  |  |
| O=C(c1cccc2ccccc12)c1cn(CCCCCO)c2ccccc12 | 0.483 | 63 | 19 | Active | 32 | 3.7 |  | 0.5 | 1035 | 35 | 157 | metabolite_detected | inactive | 6.5 | 9.3 | 8.53 |
| CCCCCc1cc(O)c2c(c1)OC(C)(C)[C@@H]1CCC(C)=C[C@@H]21 |  |  |  | Active |  |  |  |  |  |  |  |  | inactive |  |  |  |
